High-throughput results from PubChem BioAssay.
Rows were chosen to be rich in hits. Some 3.1% of all compounds tested hit in one or more screens of this group.
OX1R antag-1 – blocks the human orexin 1 receptor. OX1R-expressing cells, FRET antagonist read-out. 1.8% of 330,000 active. O43613. AID 485270. inhibition, % at 6.6 µM; in the data active = inhibition mostly above about 38%, no sharp cut-off; inactive = mostly below about 40%;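 also: 0% = agonist challenge alone and 100% = reference antagonist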
Target sequence (O43613 whole entry, looked up): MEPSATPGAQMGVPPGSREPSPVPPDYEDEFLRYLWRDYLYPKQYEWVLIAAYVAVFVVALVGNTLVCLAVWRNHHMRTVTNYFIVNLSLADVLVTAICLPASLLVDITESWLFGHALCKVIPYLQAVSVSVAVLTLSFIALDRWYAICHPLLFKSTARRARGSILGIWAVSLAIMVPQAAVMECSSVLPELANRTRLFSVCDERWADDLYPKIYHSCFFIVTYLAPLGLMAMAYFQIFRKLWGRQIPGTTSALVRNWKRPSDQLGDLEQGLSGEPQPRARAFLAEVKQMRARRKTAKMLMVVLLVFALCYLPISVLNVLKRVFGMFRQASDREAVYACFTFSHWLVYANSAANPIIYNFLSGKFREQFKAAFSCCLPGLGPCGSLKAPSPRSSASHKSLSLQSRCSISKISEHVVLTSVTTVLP
CHO parental Ca – counter-screen for OX1R antagonists: effect in parental CHO cells; parental CHO-K1, ATP-induced calcium, Fluo-8 fluorescence; inhibition, % at 5.6 µM; 0.63% of 330,000 active; AID 463079;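 active = inhibition above that plate's mean sample inhibition plus 3 SD, cut at about 26% in these data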;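 also: 0% = ATP-challenged DMSO wells and 100% = DMSO wells without ATP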
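Material: Parental CHO cells | Reagent: ATP | Compound dosing: Single nominal dose of 5.6 µM per compound | Detection: Intracellular calcium via Fluo-8 no-wash fluorescent dye | Read-out: % inhibition of ATP-induced calcium mobilization | Benchmarks: Low control ATP plus DMSO, high control DMSO only | Replicates: Singlicate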
GPR7 antagonist – blocks human GPR7 receptor signaling; GPR7-expressing cells, fluorescence antagonist assay; inhibition, % at 4.4 µM; 1.1% of 290,000 active; in the data active = inhibition above about 16%, passing the limit was not always enough;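 also: cells stimulated with the agonist NPW; 0% = agonist with vehicle and 100% = vehicle without agonist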
OX1R antag-2 – blocks the human orexin 1 receptor; AID 434989; 0.43% of 330,000 active; inhibition, % at 5 µM; O43613; CHO/OX1R cells, Fluo-8 calcium fluorescence, orexin A;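 active = inhibition above its plate's threshold, mean inhibition of all tested compounds on the plate plus 3 SD, cut at about 37% in these data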;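 also: 0% = orexin A challenge wells and 100% = SB-334867-A antagonist wells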
GalR3 antagonist – antagonists of human GalR3; O60755; HEK293 GalR3-CNG cAMP membrane potential fluorescence; galR3 body fused to GalR1 C-terminus; inhibition, % at 3 µM; 0.44% of 360,000 active;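 active = inhibition above the screen-wide average plus 3 SD, cut at about 13% in these data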;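 also: forskolin and galanin both at EC90 stimulate the cells; cAMP rise reported by CNG channel membrane potential dye signal; 0% = forskolin plus galanin with DMSO and 100% = forskolin alone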
The depositor's hits bear a star.

For CCOc1ccccc1NC(=O)Nc1ccsc1C(=O)OC the results were OX1R antag-1 44, CHO parental Ca -17, GPR7 antagonist -9, OX1R antag-2 -24 and GalR3 antagonist -3.
For C[C@@H]1CN(c2ccc(N3CCN(C(=O)OC(C)(C)C)C[C@@H]3C)cc2C#N)C[C@H](C)O1 the results were GalR3 antagonist 5.
Screening Cc1ccc(NCN2C(=O)c3ccccc3C2=O)c(C)n1 returned GalR3 antagonist 3.
Screening CC(=O)c1ccc(-c2ccccc2C2=CC(=O)CC(C)(C)C2=O)cc1 returned GalR3 antagonist -6.
For Cc1ccc(/C=C/C(=O)O)cc1S(=O)(=O)N1CCc2ccccc21 the results were OX1R antag-1 -2, CHO parental Ca -3, GPR7 antagonist 1, OX1R antag-2 -4 and GalR3 antagonist -8.
`Fc1ccc2nc(C3CCCCN3Cc3nc(CC4CC4)no3)[nH]c2c1` (centres undefined) gave OX1R antag-1 17, CHO parental Ca -17, GPR7 antagonist 19*, OX1R antag-2 -40 and GalR3 antagonist 0.
COC(=O)CSc1nc(-c2ccccc2)nc2ccccc12 was read as OX1R antag-1 74*, CHO parental Ca -19, GPR7 antagonist -10, OX1R antag-2 -10 and GalR3 antagonist -2.
For CCCn1c2ccccc2c2nnc(SCCN3CCOCC3)nc21 the results were OX1R antag-1 14, CHO parental Ca -18, GPR7 antagonist -17, OX1R antag-2 -27 and GalR3 antagonist -6.
Screening CC(C)N(C(=O)C[n+]1ccc(/C=N/O)cc1)C(C)C returned OX1R antag-1 31, CHO parental Ca -11, GPR7 antagonist 1, OX1R antag-2 3 and GalR3 antagonist -3.
For O=C1c2ccccc2C(c2nc3ccccc3[nH]2)N1Cc1ccco1 (centres undefined) the results were GalR3 antagonist -3.
S=c1nc(-c2ccccc2)n(Cc2ccco2)c2c1CCCC2 was read as GPR7 antagonist 20.
For CC(C)CNC(=O)C1(C)CCCCCN1C(=O)c1cc2ccccc2s1 (centres undefined) the results were GalR3 antagonist 1.
Screening CN(C)C(/C=C/Nc1ccc(C#N)cc1)=C(C#N)C#N returned OX1R antag-1 14, CHO parental Ca -3, GPR7 antagonist 3, OX1R antag-2 -1 and GalR3 antagonist 3.
COc1ccccc1C1(CCNC(C)c2cccs2)CCOC(C(C)C)C1 (centres undefined) was read as OX1R antag-1 5, CHO parental Ca -9, GPR7 antagonist 20*, OX1R antag-2 -25 and GalR3 antagonist -4.
CN(C)CCCNS(=O)(=O)c1ccc(-n2nnc3ccccc32)c([N+](=O)[O-])c1 was read as OX1R antag-1 68*, CHO parental Ca -20, GPR7 antagonist 2, OX1R antag-2 -25 and GalR3 antagonist -9.
For N#Cc1cccc2cnccc12 the results were OX1R antag-1 38, CHO parental Ca -8, GPR7 antagonist 19*, OX1R antag-2 -4 and GalR3 antagonist -3.
Screening S=c1[nH]nc(-c2ccncc2)n1Cc1ccccc1 returned OX1R antag-1 1, CHO parental Ca -11, GPR7 antagonist 0, OX1R antag-2 4 and GalR3 antagonist -4.
Screening COc1ccc2nc3cccc(OC)c3nc2c1 returned OX1R antag-1 42*, CHO parental Ca -17, GPR7 antagonist -4, OX1R antag-2 -18 and GalR3 antagonist -2.
Screening CCOC(=O)c1oc2ccccc2c1COC(=O)CNC(=O)c1ccccc1OC returned OX1R antag-1 68*, CHO parental Ca -19, OX1R antag-2 -6 and GalR3 antagonist -1.
O=C(CCN1C(=O)c2ccc([N+](=O)[O-])cc2C1=O)Nc1ccc(O)cc1C(=O)O was read as OX1R antag-1 56*, CHO parental Ca -6, GPR7 antagonist -4, OX1R antag-2 -14 and GalR3 antagonist -2.
Screening CC1Cc2ccccc2N1C(=O)C1CCCCN1S(=O)(=O)c1ccccc1 (centres undefined) returned OX1R antag-1 49*, CHO parental Ca -10, GPR7 antagonist -3, OX1R antag-2 5 and GalR3 antagonist -2.
`CCOCCCn1c(=NC(C)=O)c(C#N)cc2c(=O)n3ccccc3nc21` gave OX1R antag-1 40*, CHO parental Ca 1, GPR7 antagonist -2, OX1R antag-2 1 and GalR3 antagonist -2.
Screening CCOC(=O)c1c[nH]c2ccc([N+](=O)[O-])cc12 returned GalR3 antagonist -4.
`CCN(CCNC(=O)Nc1ccc(Cl)cc1)c1ccccc1` gave OX1R antag-1 118*, CHO parental Ca 55*, GPR7 antagonist 5, OX1R antag-2 64* and GalR3 antagonist -2.
Screening CC(C)Cn1c(N)c(C(=O)COC(=O)CC23CC4CC(CC(C4)C2)C3)c(=O)n(C)c1=O returned OX1R antag-1 58, CHO parental Ca 61*, GPR7 antagonist 21*, OX1R antag-2 71* and GalR3 antagonist -4.
Screening O=C1c2cccc3cccc(c23)C(=O)N1c1cccnc1 returned OX1R antag-1 48*, CHO parental Ca -15, GPR7 antagonist -12, OX1R antag-2 -16 and GalR3 antagonist -2.
COc1cc2sc3cc(NCc4ccc(C)o4)ccc3c(=O)c2cc1OC was read as OX1R antag-1 45*, CHO parental Ca -18, OX1R antag-2 4 and GalR3 antagonist -4.
`O=C(C1CCC1)N1CCc2cc(S(=O)(=O)NCCN3CCN(c4ccccc4F)CC3)ccc21` gave OX1R antag-1 31, CHO parental Ca 51*, GPR7 antagonist 6, OX1R antag-2 14 and GalR3 antagonist -1.
For CCCCCCN1C[C@H](n2cc(-c3ccc(F)cc3)nn2)[C@@H](O)C[C@@H]1c1ccc(Cl)cc1 the results were GalR3 antagonist -8.
Cc1ccc(NC(=O)c2ccc(S(=O)(=O)N(C)c3ccccc3)cc2)cc1S(=O)(=O)N1CCOCC1 was read as GalR3 antagonist -4.
For CC(C)c1ccc([C@@H]2O[C@H](CCc3ccccc3)CC3=C2C(=O)OC(C)(C)O3)cc1 the results were GalR3 antagonist -9.
Screening Nc1nonc1-n1nnc(C(=O)N/N=C/c2ccccn2)c1CNc1ccccc1 returned OX1R antag-1 50*, CHO parental Ca -21, GPR7 antagonist -17, OX1R antag-2 0 and GalR3 antagonist 0.
Screening CN(C)c1ccc(-c2ccnc3c2CC(C)(C(=O)NCc2ccc(F)c(F)c2)O3)cc1 (centres undefined) returned GalR3 antagonist -5.
For N#Cc1c(NC(=S)NC(=O)c2ccccc2)sc2c1CCN(CCc1ccccc1)C2 the results were OX1R antag-1 26, CHO parental Ca 36*, GPR7 antagonist 17 and OX1R antag-2 36.
